From ChEMBL document CHEMBL1131331, “Structure-activity studies on anticonvulsant sugar sulfamates related to topiramate. Enhanced potency with cyclic sulfate derivatives” (J Med Chem, 1998)
One block for each molecule: values may come before it.

Key:
[1] = test system: Mus musculus; assay: Activity against maximal electroshock seizures in mice, 4 hr following oral administration of 35 mg/kg of compound; assay type: functional
In short: (§1)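 Mouse maximal electroshock seizure test. An electric shock is applied through corneal electrodes, and block of the hind-limb tonic-extensor seizure is scored. Compounds are given orally, usually to 10 mice per group, and tested 4 h after dosing. The result is reported as percent of dosed animals protected at the stated dose.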

[2] = test system: Mus musculus; assay: Inhibition of maximal electroshock seizures in mice, 4 hr following 10 mg/kg p.o. administration.; assay type: functional; settings: route oral; in short: as §1
[3] = test system: Mus musculus; assay: Activity against maximal electroshock seizures in mice, 4 hr following oral administration of 75 mg/kg; assay type: functional; in short: as §1
[4] = test system: Mus musculus; assay: Activity against maximal electroshock seizures in mice, 4 hr following oral administration of 300 mg/kg of compound; assay type: functional; in short: as §1
[5] = test system: Mus musculus; assay: Activity against maximal electroshock seizures in mice, 4 hr following oral administration of 75 mg/kg of compound; assay type: functional; in short: as §1
[6] = test system: Mus musculus; assay: Compound activity was measured at 4 hr following administration of the oral dosage (perorally) 300 mg/kg in mice, and is reported as percent block at the given dose.; assay type: functional; in short: as §1
[7] = test system: Mus musculus; assay: Effective dose against maximal electroshock seizures in mice, at 4 hr following oral administration of 10 mg/kg of compound; assay type: functional
[8] = test system: Mus musculus; assay: Activity against maximal electroshock seizures in mice, 4 hr following oral administration of 18.75 mg/kg of compound; assay type: functional; in short: as §1
[9] = test system: Mus musculus; assay: Activity against maximal electroshock seizures in mice, 4 hr following oral administration of 37.5 mg/kg of compound; assay type: functional; in short: as §1
[10] = Inhibition concentration by inhibition of carbonic anhydrase from myelin in Rat
[11] = Inhibition concentration by inhibition of carbonic anhydrase from synaptosomes in Rat
[12] = Inhibition concentration by inhibition of carbonic anhydrase from brain in Rat
[13] = Inhibition concentration by inhibition of carbonic anhydrase from blood in Rat
[14] = Inhibition concentration by inhibition of carbonic anhydrase from kidney in Rat

SMILES: CC1(C)O[C@H]2[C@@H]3OS(=O)(=O)O[C@@H]3CO[C@@]2(COS(=O)(=O)N=[N+]=[N-])O1
- Block [1]: 100%
- Block [2]: 0%

SMILES: CCO[C@@H]1[C@H](OCC)CO[C@@]2(COS(N)(=O)=O)OC(C)(C)O[C@@H]12
- Block [3]: 0%
- Block [4]: 40%

SMILES: Cc1ccc(S(=O)(=O)/N=S2\O[C@@H]3[C@@H](CO[C@@]4(COS(N)(=O)=O)OC(C)(C)O[C@@H]34)O2)cc1 (stereo partly drawn)
- Block [3]: 0%
- Block [4]: 75%

SMILES: CCC1(CC)O[C@@H]2[C@@H](CO[C@@]3(COS(N)(=O)=O)OC(CC)(CC)O[C@@H]23)O1
- Block [3]: 0%
- Block [4]: 70%

SMILES: NS(=O)(=O)OC[C@@]12OC[C@H]3OS(=O)(=O)O[C@H]3[C@@H]1OC1(CCCCC1)O2
- Block [3]: 0%
- Block [4]: 10%

SMILES: CCC1(CC)O[C@H]2[C@@H]3OS(=O)(=O)O[C@@H]3CO[C@@]2(COS(N)(=O)=O)O1
- Block [2]: 0%
- Block [5]: 100%

SMILES: CC(C)(C)OC(=O)N=S1O[C@@H]2[C@@H](CO[C@@]3(COS(N)(=O)=O)OC(C)(C)O[C@@H]23)O1 (stereo partly drawn)
- Block [6]: 40%

SMILES: CC1(C)O[C@H]2[C@H](Br)[C@@H](Br)CO[C@@]2(COS(N)(=O)=O)O1
- Block [2]: 0%
- ED50 [7]: 21 mg/kg
- Block [3]: 100%

SMILES: CC1(C)O[C@@H]2[C@@H](CO[C@@]3(COS(C)(=O)=O)OC(C)(C)O[C@@H]23)O1
- Block [3]: 0%

SMILES: CC1(C)O[C@H]2[C@H](O)[C@@H](Cl)CO[C@@]2(COS(N)(=O)=O)O1
- ED50 [7]: 24 mg/kg
- Block [8]: 50%
- Block [9]: 90%

SMILES: C[C@@H]1O[C@@H]2[C@@H](CO[C@@]3(COS(N)(=O)=O)OC(C)(C)O[C@@H]23)O1
- Block [2]: 0%
- Block [3]: 100%

- IC50 [10]: 24 nM
- IC50 [11]: 7 nM
- IC50 [12]: 12 nM
- IC50 [13]: 37 nM
- IC50 [14]: 650 nM
SMILES: CC(=O)Nc1nnc(S(N)(=O)=O)s1 [ACETAZOLAMIDE]

SMILES: CC(=O)NS(=O)(=O)OC[C@@]12OC[C@H]3OC(C)(C)O[C@H]3[C@@H]1OC(C)(C)O2
- Block [3]: 30%

SMILES: CC1(C)O[C@@H]2[C@@H](CO[C@@]3(CCOS(N)(=O)=O)OC(C)(C)O[C@@H]23)O1
- Block [3]: 0%

SMILES: NS(=O)(=O)OC[C@@]12CCCC[C@@H]1CCC2
- Block [3]: 0%

SMILES: CC1(C)O[C@H]2[C@@H]3O[C@@H]3CO[C@@]2(COS(N)(=O)=O)O1
- Block [3]: 30%

SMILES: CC1(C)O[C@@H]2[C@@H](CO[C@@]3(COS(=O)(=O)NCc4ccccc4)OC(C)(C)O[C@@H]23)O1
- Block [3]: 0%

SMILES: CC1(C)O[C@H]2[C@@H]3OS(=O)(=O)O[C@@H]3CO[C@@]2(COC(N)=O)O1
- Block [3]: 0%
